Experimental data pooled from the literature.
Protocols differ between the studies behind these lines.
Observed: metabolic stability

O=C(N[C@H](Cc1c[nH]c2ccccc12)C(=O)Nc1ccncc1)c1ccc(-c2ccc(F)c(F)c2)cc1F — half-life (mouse, liver microsomes): 39 min
CC1=C(C(N)=O)C(=O)/C(=C\c2cc(C)n(-c3ccccc3C(F)(F)F)c2C)N1 — half-life (mouse, liver microsomes; 1 µM): 19 min
N=c1c2c(-c3ccccc3)c(-c3ccccc3)n(Cc3ccccc3)c2ncn1C1CCOCC1 — half-life (male CD-1 mouse, liver microsomes; 1 µM, pH 7.4): 30 min
COc1cccc(OC)c1CNC(=O)c1cc(C2NC(=O)NC(C)=C2C(=O)Nc2ccc3[nH]ncc3c2)ccc1F (stereo not drawn) — half-life (CD-1 mouse, liver microsomes; 1 µM, pH 7.4): < 4 min
Cc1ccc(-c2cnc(N3CCC(C(N)=O)CC3)s2)cc1 — half-life (mouse, liver microsomes; 1 µM): < 10 min
CC1=C(C(=O)O)C(=O)/C(=C\c2cc(C)n(-c3ccccc3C(F)(F)F)c2C)N1 — half-life (mouse, liver microsomes; 1 µM): 79 min
O=C1CCN(C(=O)Nc2ccc(F)c(Cl)c2)[C@H]2CCCC[C@@H]12 (relative stereo) — half-life (mouse, liver microsomes): > 32 min
CNC(=O)[C@H](Cc1c[nH]cn1)NC(=O)CN(CCCc1ccccc1)CC(=O)OC — half-life (male mouse, liver microsomes; 1 µM, pH 7.4): 26 min
CN1CC(Cc2cccc(CNC3(c4ccc(F)cc4)CCCC3)c2)C1 — half-life (mouse, liver microsomes; 4.6 µM, pH 7.5): ~60 min
N=c1c2c(-c3ccccc3)c(-c3ccccc3)n(CCc3ccccc3)c2ncn1[C@H]1CC[C@H](O)CC1 — half-life (male CD-1 mouse, liver microsomes; 1 µM, pH 7.4): > 120 min
O=S(=O)(Nc1cccc(-c2nnn[nH]2)c1)c1cc(C(F)(F)F)ccc1C(F)(F)F — half-life (mouse, liver microsomes): 35 min
O=[N+]([O-])c1ccc(CNc2nc(NCc3cccc(C(F)(F)F)c3)nc3[nH]cnc23)cc1 — half-life (mouse, liver microsomes; 1 µM, pH 7.4): 9 min
O=C(c1ccc(F)cc1)C1CCN(CCn2c(=O)[nH]c3ccccc3c2=O)CC1 — half-life (mouse, liver microsomes): 14.5 min
O=C(OC(C(F)(F)F)C(F)(F)F)N1Cc2ccc(OCCN3CCOCC3)cc2C1 — half-life (mouse, liver microsomes): 7 min
CCOC(=O)C1=C(C)N/C(=C/c2ccn(-c3ccccc3C(F)(F)F)c2)C1=O — half-life (mouse, liver microsomes; 1 µM): 11 min
COC(=O)CN(CCCc1ccccc1)CC(=O)N[C@@H](Cc1c[nH]cn1)c1nc(C)no1 — half-life (male mouse, liver microsomes; 1 µM, pH 7.4): 19 min
O=S(=O)(Nc1cccc(-c2nnn[nH]2)c1)c1ccc(C(F)(F)F)c(F)c1 — half-life (mouse, liver microsomes): 174 min
CCOC(=O)NS(=O)(=O)c1sc(CC(C)C)cc1-c1ccc2c(c1)CN(C)C(=O)C2 — half-life (mouse, liver microsomes; 1 µM, pH 7.4): 23 min
Cc1noc([C@H](Cc2c[nH]cn2)NC(=O)CN(CCCc2ccccc2)CC(=O)O)n1 — half-life (male mouse, liver microsomes; 1 µM, pH 7.4): > 40 min
CCOc1c(O)cc(Br)c2c1CN1CCc3cc(OCC(F)F)c(O)cc3[C@@H]1C2 — half-life (mouse, liver S9; 2 µM, pH 7.4): 9.63 min
CCCC[S+]([O-])c1sc2nc(-c3cccs3)ccc2c1N (stereo not drawn) — half-life (female CD-1 mouse, liver S9; 2 µM, pH 7.5): 13 min
CCCCOC(=O)NS(=O)(=O)c1sc(CC(C)C)cc1-c1cccc2c1CN(C(C)=O)C2 — half-life (mouse, liver microsomes; 1 µM, pH 7.4): 6.9 min
CC[C@@H]1C=CC(=O)O[C@@H]1C[C@@H](O)[C@H](C)[C@H](OC)[C@@H](C)Cc1ccccc1 — half-life (mouse, liver microsomes): 4.4 min
CCOC(=O)C1=C(C)N/C(=C/c2cc(C)n(-c3ccc(N(C)C)cc3)c2C)C1=O — half-life (mouse, liver microsomes; 1 µM): 31 min
Cc1c(CN2CCC(Nc3ncnc4sc(CC(F)(F)F)cc34)CC2)c(O)cc2[nH]c(C#N)cc12 — half-life (CD-1 mouse, liver microsomes; 1 µM, pH 7.4): > 30 min
Fc1ccc2nc(Cc3c[nH]c4c(F)cccc34)[nH]c2c1 — half-life (mouse, liver microsomes; pH 7.4): 7.2 min
O=C(Nc1ccc2sc(-c3ccc(F)c(F)c3)nc2c1)N1CC[C@H](F)C1 — half-life (mouse, liver microsomes; 1.5 µM): ≥ 60 min
CCOC(=O)C1=C(C)N/C(=C/c2cc(C)n(-c3ccncc3)c2C)C1=O — half-life (mouse, liver microsomes; 1 µM): 29 min
CCOC(=O)NS(=O)(=O)c1sc(CC(C)C)cc1-c1ccc2c(c1)CN(C(C)=O)C2 — half-life (mouse, liver microsomes; 1 µM, pH 7.4): 21 min
Cc1noc(C)c1-c1ccc2nc(C(=O)NC3CCN(C)CC3)nc(NCc3cccc(Cl)c3)c2c1 — half-life (mouse, liver microsomes): 28 min
Cc1cc(S(=O)(=O)Nc2cccc(-c3nnn[nH]3)c2)ccc1C(F)(F)F — half-life (mouse, liver microsomes): 133 min
O=C(Cc1ccc2ccccc2c1)Nc1cc(C2CCC2)[nH]n1 — half-life (mouse, liver S9): 28.1 min
NC[C@@H]1O[C@H](O[C@H]2[C@@H](O)[C@H](O[C@@H]3[C@@H](O)[C@H](N)C[C@H](N)[C@H]3O[C@H]3O[C@H](CO)[C@@H](O)[C@H](O)[C@H]3N)O[C@@H]2CO)[C@H](N)[C@@H](O)[C@@H]1O — half-life (mouse, liver microsomes; 25 µM, pH 7.4): 143 min
Cc1cccc(C(=O)Nc2nc(-c3ccccn3)cs2)c1 — half-life (CD-1 mouse, liver microsomes; 39.6 µM, pH 7.4): 6 min
O=S(=O)(Nc1cccc(-c2nnn[nH]2)c1)c1ccc(Cl)c2nonc12 — half-life (mouse, liver microsomes): 81 min
N=C(N)NCc1ccc(NC(=O)C23CCC(C(=O)Nc4ccc(C5=CCN(C(=N)N)CC5)cc4)(CC2)CC3)cc1 — half-life (CD-1 mouse, liver microsomes; 1 µM): > 60 min
Cc1ccc(S(=O)(=O)Nc2cccc(-c3nnn[nH]3)c2)cc1C — half-life (mouse, liver microsomes): 50 min
C=CC(=O)Nc1cc(F)c(N2CCC[C@@H](Nc3ncc(Cl)c(-c4c[nH]c5ccccc45)n3)C2)cc1C — half-life (mouse, liver microsomes): 3.9 min
CCOC(=O)C1=C(C)N/C(=C/c2ccn(-c3ccc(C(F)(F)F)cc3)c2)C1=O — half-life (mouse, liver microsomes; 1 µM): 12 min
C/C=C/C[C@H](C)[C@@H](OC)[C@@H](C)[C@H](O)C[C@H]1OC(=O)C=C[C@H]1CC — half-life (mouse, liver microsomes): < 15 min
O=C(Nc1cncc(-c2nc3ccccc3o2)c1)c1ccc(N2CCNCC2)c([N+](=O)[O-])c1 — half-life (CD-1 mouse, liver microsomes; 1 µM, pH 7.4): > 110 min
C=CC(=O)Nc1ccc(N2CCC[C@@H](Nc3ncc(Cl)c(-c4c[nH]c5ccccc45)n3)C2)cc1 — half-life (mouse, liver microsomes): 7.2 min
COc1ccc([C@@H](O)[C@@H](CN2CCCC2)NC(=O)CC2Cc3ccccc3C2)cc1F — half-life (CD-1 mouse, liver microsomes; 1 µM, pH 7.4): 2.7 min
CCOC(=O)C1=C(C)N/C(=C/c2cc(C)n(-c3ccc(Br)cc3)c2C)C1=O — half-life (mouse, liver microsomes; 1 µM): 28 min
O=C(O)C1CCN(c2ncc(-c3ccc4c(c3)OCCCO4)s2)CC1 — half-life (mouse, liver microsomes; 1 µM): > 30 min
CC[C@@H]1C=CC(=O)O[C@@H]1C[C@@H](O)[C@H](C)[C@H](OC)[C@@H](C)Cc1ccc(F)cc1 — half-life (mouse, liver microsomes): < 2.3 min
COc1cc(C2Oc3cc([C@H]4Oc5cc(O)cc(O)c5C(=O)[C@@H]4O)ccc3OC2CO)ccc1O (stereo partly drawn) — half-life (mouse, liver microsomes; 1 µM): 82.5 min
CCOC(=O)C1=C(C)N/C(=C/c2cc(C)n(-c3ccc(CN4CCOCC4)cc3)c2C)C1=O — half-life (mouse, liver microsomes; 1 µM): 31 min
CC(C)(C)C[C@@H]1N[C@@H](C(=O)N[C@H]2C[C@](C)(O)C2)[C@H](c2cccc(Cl)c2F)[C@]12C(=O)Nc1cc(Cl)ccc12 — half-life (mouse, liver microsomes): > 60 min
COc1ccc(NC(=O)[C@H]2c3ccccc3C(=O)N(CC(C)C)[C@@H]2c2cccs2)cc1Cl (racemic) — half-life (female CD-1 mouse, liver microsomes; 80 nM, pH 7.4): < 30 min
CCS(=O)(=O)Nc1ccc(OCCOCCOCCOCCOc2ccc(NS(=O)(=O)CC)cc2-c2cn(C)c(=O)c3ccccc23)c(-c2cn(C)c(=O)c3ccccc23)c1 — half-life (mouse, liver microsomes): < 2.3 min
CN1CCC(Cc2cccc(CNC3(c4ccc(F)cc4)CCCC3)c2)CC1(C)C (racemic) — half-life (mouse, liver microsomes; 4.6 µM, pH 7.5): ~60 min
CCCCOC(=O)NS(=O)(=O)c1sc(CC(C)C)cc1-c1ccc2c(c1)CCN(C(C)=O)C2 — half-life (mouse, liver microsomes; 1 µM, pH 7.4): 2.9 min
CC(C)NCC(O)COc1cccc2ccccc12 (stereo not drawn) — half-life (mouse, liver microsomes; 1 µM, pH 7.4): 15.8 min
